Source: ChEMBL document CHEMBL4382247, “A novel series of napabucasin derivatives as orally active inhibitors of signal transducer and activator of transcription 3 (STAT3)” (Eur J Med Chem, 2019)
pIC50: −log10 of the molar value. Calls of active or inactive are those of the source. The rule behind the calls is not given here.

What was measured:
[1] = system: CT26; assay: Antiproliferative activity against mouse CT26 cells after 72 hrs by MTT assay; format: functional, cell-based; details: CT26, 72 h
Summary of the method: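 Cells seeded at 5 × 10^3 per well and cultured 24 h before compound addition at varied concentrations, then grown a further 72 h; 0.5% DMSO as solvent control. MTT (5mg/ml solution) added for 4 h, formazan dissolved in DMSO, absorbance read at 570nm. Each treatment in triplicate; Mean ± SD.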

[2] = system: HT-29; assay: Potency index, ratio of napabucasin IC50 to test compound IC50 for human HT-29 cells; format: functional
[3] = system: CT26; assay: Antitumor activity against mouse CT26 cells implanted in BALB/c mouse assessed as tumor growth inhibition at 50 mg/kg, po administered once daily measured every 3 days relative to control; format: functional; details: 72 h, read-out: TGI
Summary of the method: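 Male BALB/c mice, 6 weeks old, given 1 × 10^6 CT-26 cells subcutaneously in the right flank. At about 70 mm3 tumour volume, randomized into groups of five and dosed orally once daily with 50mg/kg or vehicle (5% NMP in PEG 400). Tumours measured by caliper every 3 days, V = ab^2/2. Tumours weighed at sacrifice. TGI computed from mean tumour weights. T/C computed as mean RTV (Vt/V0) treated over control.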

[4] = Toxicity in BALB/c mouse implanted with mouse CT26 cells assessed as change in body weight at 50 mg/kg, po administered once daily; format: organism-based; details: in vivo
Summary of the method: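 Mice bearing subcutaneous CT-26 tumours, five per group, given 50mg/kg orally each day in 5% NMP/PEG 400, with an equal-volume vehicle control group. Body weight and behaviour monitored over the treatment period.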

[5] = Hepatotoxicity in BALB/c mouse implanted with mouse CT26 cells assessed as effect on liver morphology by measuring cell inflammation at 50 mg/kg, po administered once daily by H and E staining based histopathological analysis; format: toxicity, organism-based; details: in vivo
Summary of the method: (§1)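 CT-26 subcutaneous flank tumour model in male BALB/c mice, five per group, dosed orally at 50mg/kg daily in 5% NMP/95% PEG 400 versus vehicle. After treatment, heart, liver, spleen, lung and kidney collected, sectioned and stained with H&E for histological examination.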

[6] = Hepatotoxicity in BALB/c mouse implanted with mouse CT26 cells assessed as effect on liver morphology by measuring edema at 50 mg/kg, po administered once daily by H and E staining based histopathological analysis; format: toxicity, organism-based; details: in vivo; summary of the method: as §1
[7] = Toxicity in BALB/c mouse implanted with mouse CT26 cells assessed as effect on spleen morphology by measuring necrosis at 50 mg/kg, po administered once daily by H and E staining based histopathological analysis; format: organism-based; details: in vivo; summary of the method: as §1
[8] = Toxicity in BALB/c mouse implanted with mouse CT26 cells assessed as effect on lung morphology by measuring necrosis at 50 mg/kg, po administered once daily by H and E staining based histopathological analysis; format: organism-based; details: in vivo; summary of the method: as §1
[9] = target: T1, Signal transducer and activator of transcription 3 (Homo sapiens, UniProt P40763); assay: Inhibition of STAT3 phosphorylation at Y705 residue in human HepG2 cells at 400 nM after 24 hrs by Western blot analysis; format: cell-based
Summary of the method: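 Cells treated 24 and 48 h. Lysed in RIPA with protease inhibitors, protein quantified by BCA, equal amounts run on 10% SDS-PAGE and transferred to PVDF. Blocked in 5% milk, probed overnight at 4 °C with anti-total STAT3, anti-p-STAT3 (Tyr705) and GAPDH antibodies. ECL detection.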

[10] = system: HepG2; assay: Decrease in total STAT3 expression in human HepG2 cells at 400 nM after 24 hrs by DAPI staining based immunofluorescence microscopic analysis; format: ADME, cell-based; details: hepg2, 24 h, 0.4 µM
Summary of the method: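 HepG2 cells treated 24 h, stained with the same anti-total STAT3 antibody as the blots, nuclei counterstained with DAPI. Imaged on an inverted microscope with a 20× objective.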

[11] = target: T1, Signal transducer and activator of transcription 3; assay: Inhibition of STAT3 phosphorylation at Y705 residue in human U251 cells at 200 nM after 24 to 48 hrs by sandwich-ELISA; format: cell-based
Summary of the method: (§2)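 Cells treated 24 or 48 h. Whole-cell lysates made in lysis buffer with protease inhibitor cocktail. Total STAT3 and p-STAT3 Y705 measured by sandwich ELISA. Three repeats; groups compared with control by paired t-test; means ± S.D.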

[12] = target: T1, Signal transducer and activator of transcription 3; assay: Inhibition of STAT3 phosphorylation at Y705 residue in human HepG2 cells at 400 nM after 24 to 48 hrs by sandwich-ELISA; format: cell-based; summary of the method: as §2
[13] = target: T1, Signal transducer and activator of transcription 3; assay: Inhibition of biotin-labelled DNA probe binding to recombinant N-terminal FLAG-tagged STAT3 (unknown origin) expressed in HEK293 cells at 100 to 200 nM by EMSA; format: cell-based
Summary of the method: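 HEK293T cells transiently transfected with N-terminal FLAG-STAT3 (10 µg per 10 cm dish) and harvested at 48 h. STAT3 purified on anti-FLAG magnetic beads and eluted with FLAG peptide (200 µg/mL). Chemiluminescent EMSA with biotin-labelled STAT3 probe, 5 µL protein and 1 µL probe per lane. Cold-probe and anti-STAT3 antibody lanes included.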

T1 sequence (P40763 whole entry): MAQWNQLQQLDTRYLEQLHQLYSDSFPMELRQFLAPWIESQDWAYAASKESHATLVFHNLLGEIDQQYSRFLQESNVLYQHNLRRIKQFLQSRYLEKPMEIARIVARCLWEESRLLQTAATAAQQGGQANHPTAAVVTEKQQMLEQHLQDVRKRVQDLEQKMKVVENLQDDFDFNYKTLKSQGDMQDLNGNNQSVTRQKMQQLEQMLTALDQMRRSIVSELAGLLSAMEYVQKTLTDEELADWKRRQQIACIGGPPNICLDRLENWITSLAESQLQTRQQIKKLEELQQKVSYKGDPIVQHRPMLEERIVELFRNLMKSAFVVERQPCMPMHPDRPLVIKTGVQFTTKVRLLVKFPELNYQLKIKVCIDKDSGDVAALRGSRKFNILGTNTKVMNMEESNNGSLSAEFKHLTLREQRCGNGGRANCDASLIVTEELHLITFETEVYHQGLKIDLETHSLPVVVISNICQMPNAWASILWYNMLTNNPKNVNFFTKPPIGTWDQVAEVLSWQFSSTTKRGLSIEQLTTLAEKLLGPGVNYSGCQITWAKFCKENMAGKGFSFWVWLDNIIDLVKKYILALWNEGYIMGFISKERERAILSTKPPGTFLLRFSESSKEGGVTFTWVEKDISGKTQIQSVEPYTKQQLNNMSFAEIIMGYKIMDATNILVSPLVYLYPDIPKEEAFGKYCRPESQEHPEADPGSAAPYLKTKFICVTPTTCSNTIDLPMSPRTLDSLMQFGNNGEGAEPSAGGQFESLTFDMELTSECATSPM

O=C(NCCN1CCCCC1)c1cc2c(o1)C(=O)c1ccccc1C2=O
pIC50 [1]: 6.85
Ratio IC50 [2]: >10
inhibition in vivo at 50 mg/kg [3]: 63%
Activity [4]: Non-Toxic
Activity [5]: Non-Toxic
Activity [6]: Non-Toxic
Activity [7]: Non-Toxic
Activity [8]: Non-Toxic
inhibition [9]: Active
Activity [10]: Toxic
inhibition [11]: Active
inhibition [12]: Active
inhibition [13]: Active
